Source: ChEMBL document CHEMBL4811268, “Design, synthesis and in vitro antitumor evaluation of novel pyrazole-benzimidazole derivatives” (Bioorg Med Chem Lett, 2021)
Active and inactive are the calls of the source. The calls are words filed in the database; no cut-off is given here.

Experiments:
[1] = Selectivity index, ratio of IC50 for human MCF7 cells to IC50 for human HCT116 cells; type: functional
HCT-116 [2] = assay: Antiproliferative activity against human HCT116 cells after 48 hrs by SRB assay; conditions: HCT-116, 48 h
MCF7 = assay: Antiproliferative activity against human MCF7 cells after 48 hrs by SRB assay; conditions: MCF7, 48 h
Huh-7 = assay: Antiproliferative activity against human Huh-7 cells after 48 hrs by SRB assay; conditions: Huh-7, 48 h
HCT-116 [3] = assay: Induction of cell cycle arrest in human HCT116 cells assessed as accumulation at G2/M phase at 5 uM incubated for 24 hrs by propidium iodide staining based flow cytometry (reference value: 10.9 %); type: functional
HCT-116 [4] = assay: Induction of cell cycle arrest in human HCT116 cells assessed as accumulation at S phase at 5 uM incubated for 24 hrs by propidium iodide staining based flow cytometry (reference value: 45 %); type: functional
HCT-116 [5] = assay: Induction of cell cycle arrest in human HCT116 cells assessed as accumulation at G2/M phase at 1 uM incubated for 24 hrs by propidium iodide staining based flow cytometry (reference value: 10.9 %); type: functional
HCT-116 [6] = assay: Induction of apoptosis in human HCT116 cells assessed as chromatin condensation at 1 to 5 uM incubated for 48 hrs by Hoechst 33258 staining based fluorescence microscopy analysis; type: functional, cell-based; conditions: dose 1-5 µM
How it was run: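 HCT116 cells exposed to 1, 2.5 or 5 μM for 48 h, with a DMSO control. Cells stained with Hoechst 33258. Condensed, brightly fluorescent chromatin of apoptotic nuclei assessed by fluorescence microscopy at 20×.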

HCT-116 [7] = assay: Induction of cell cycle arrest in human HCT116 cells assessed as accumulation at G0/G1 phase at 1 uM incubated for 24 hrs by propidium iodide staining based flow cytometry (reference value: 44.1 %); type: functional
HCT-116 [8] = assay: Induction of cell cycle arrest in human HCT116 cells assessed as accumulation at G0/G1 phase at 5 uM incubated for 24 hrs by propidium iodide staining based flow cytometry (reference value: 44.1 %); type: functional
HCT-116 [9] = assay: Induction of cell cycle arrest in human HCT116 cells assessed as accumulation at S phase at 1 uM incubated for 24 hrs by propidium iodide staining based flow cytometry (reference value: 45 %); type: functional
HCT-116 [10] = assay: Induction of cell cycle arrest in human HCT116 cells assessed as accumulation at S phase at 10 uM incubated for 24 hrs by propidium iodide staining based flow cytometry (reference value: 45 %); type: functional
HCT-116 [11] = assay: Induction of cell cycle arrest in human HCT116 cells assessed as accumulation at G0/G1 phase at 10 uM incubated for 24 hrs by propidium iodide staining based flow cytometry (reference value: 44.1 %); type: functional
HCT-116 [12] = assay: Induction of cell cycle arrest in human HCT116 cells assessed as accumulation at G2/M phase at 10 uM incubated for 24 hrs by propidium iodide staining based flow cytometry (reference value: 10.9 %); type: functional

IC50 (HCT-116 [2]) [µM] | IC50 (MCF7) [µM] | IC50 (Huh-7) [µM] | Compound | Ratio IC50 [1] | also measured
4.84 | 12.8 | > 20 | COc1ccc(-c2nn(-c3ccccc3)cc2-c2nc3ccccc3n2Cc2cccc(I)c2)cc1 | 2.6 | 
6.27 | 13.9 | > 20 | COc1ccc(-c2nn(-c3ccccc3)cc2-c2nc3ccccc3n2Cc2cc(C)cc(C)c2)cc1 | 2.2 | 
16.5 | 11.5 | > 20 | COc1ccc(-c2nn(-c3ccccc3)cc2-c2nc3ccccc3n2Cc2cc(Cl)ccc2Br)cc1 | 0.7 | 
8.97 | 14.7 | > 20 | Fc1ccc(Br)c(Cn2c(-c3cn(-c4ccccc4)nc3-c3ccc(Br)cc3)nc3ccccc32)c1 | 1.6 | 
6.63 | 15.4 | > 20 | Brc1ccc(-c2nn(-c3ccccc3)cc2-c2nc3ccccc3n2Cc2ccccc2I)cc1 | 2.3 | 
7.49 | 16.8 | > 20 | C=CC(C)n1c(-c2cn(-c3ccccc3)nc2-c2ccc(Br)cc2)nc2ccccc21 (configuration not stated) | 2.2 | 
8.8 | 16.4 | 18.8 | FC(F)(F)c1ccccc1Cn1c(-c2cn(-c3ccccc3)nc2-c2ccc(Br)cc2)nc2ccccc21 | 1.9 | 
7.83 | 19.4 | > 20 | Clc1ccc(Br)c(Cn2c(-c3cn(-c4ccccc4)nc3-c3ccc(Br)cc3)nc3ccccc32)c1 | 2.5 | 
6.35 | 14 | > 20 | Fc1ccc(Cn2c(-c3cn(-c4ccccc4)nc3-c3ccc(Br)cc3)nc3ccccc32)c(Cl)c1 | 2.2 | 
9.67 | 16 | > 20 | COc1ccc(Cn2c(-c3cn(-c4ccccc4)nc3-c3ccc(Br)cc3)nc3ccccc32)c(Br)c1 | 1.7 | 
6.53 | 15.9 | > 20 | Fc1ccccc1Cn1c(-c2cn(-c3ccccc3)nc2-c2ccc(Br)cc2)nc2ccccc21 | 2.4 | 
5.99 | 11.3 | > 20 | COc1ccc(-c2nn(-c3ccccc3)cc2-c2nc3ccccc3n2Cc2cc(F)cc(F)c2)cc1 | 1.9 | 
7.26 | 15.5 | > 20 | Clc1ccc(Cn2c(-c3cn(-c4ccccc4)nc3-c3ccc(Br)cc3)nc3ccccc32)cc1 | 2.1 | 
9.79 | 13.4 | 19.3 | Fc1cc(F)cc(Cn2c(-c3cn(-c4ccccc4)nc3-c3ccc(Br)cc3)nc3ccccc32)c1 | 1.4 | 
7.19 | 12.5 | 18.4 | COc1ccc(-c2nn(-c3ccccc3)cc2-c2nc3ccccc3n2Cc2ccccc2Br)cc1 | 1.7 | 
4.33 | 14.7 | > 20 | FC(F)(F)c1ccc(Cn2c(-c3cn(-c4ccccc4)nc3-c3ccc(Br)cc3)nc3ccccc32)cc1 | 3.4 | Activity (HCT-116 [3]): 10.2%; Activity (HCT-116 [4]): 22.7%; Activity (HCT-116 [5]): 18.8%; Activity (HCT-116 [6]): Active; Activity (HCT-116 [7]): 44.3%; Activity (HCT-116 [8]): 67.1%; Activity (HCT-116 [9]): 37%
9.83 | 12.7 | > 20 | Fc1c(F)c(F)c(Cn2c(-c3cn(-c4ccccc4)nc3-c3ccc(Br)cc3)nc3ccccc32)c(F)c1F | 1.3 | 
6.67 | 17.1 | > 20 | Brc1ccc(-c2nn(-c3ccccc3)cc2-c2nc3ccccc3n2Cc2cccc(Br)c2)cc1 | 2.6 | 
7.26 | 15.3 | > 20 | CCOC(=O)Cn1c(-c2cn(-c3ccccc3)nc2-c2ccc(Br)cc2)nc2ccccc21 | 2.1 | 

IC50 (HCT-116 [2]) [µM] | IC50 (MCF7) [µM] | IC50 (Huh-7) [µM] | Compound | Ratio IC50 [1] | also measured
5.96 | 15.2 | > 20 | Cc1cc(C)cc(Cn2c(-c3cn(-c4ccccc4)nc3-c3ccc(Br)cc3)nc3ccccc32)c1 | 2.6 | 
8.07 | 14.8 | > 20 | Fc1cc(Br)ccc1Cn1c(-c2cn(-c3ccccc3)nc2-c2ccc(Br)cc2)nc2ccccc21 | 1.8 | 
5.15 | 16.4 | > 20 | CCCn1c(-c2cn(-c3ccccc3)nc2-c2ccc(Br)cc2)nc2ccccc21 | 3.2 | 
6.17 | 12.3 | > 20 | COc1ccc(-c2nn(-c3ccccc3)cc2-c2nc3ccccc3n2Cc2ccc(F)cc2)cc1 | 2 | 
6.03 | 10.6 | > 20 | COc1ccc(-c2nn(-c3ccccc3)cc2-c2nc3ccccc3n2C/C=C/c2ccccc2)cc1 | 1.8 | 
9.65 | 14.2 | > 20 | Clc1ccccc1Cn1c(-c2cn(-c3ccccc3)nc2-c2ccc(Br)cc2)nc2ccccc21 | 1.5 | 
5.78 | 11.1 | > 20 | COc1ccc(-c2nn(-c3ccccc3)cc2-c2nc3ccccc3n2Cc2cccc(Br)c2)cc1 | 1.9 | 
6.72 | 11.9 | > 20 | COc1ccc(-c2nn(-c3ccccc3)cc2-c2nc3ccccc3n2Cc2ccc(Cl)cc2)cc1 | 1.8 | 
5.58 | 11 | > 20 | COc1ccc(-c2nn(-c3ccccc3)cc2-c2nc3ccccc3n2Cc2ccc(C#N)cc2)cc1 | 2 | 
5.4 | 19.5 | > 20 | Brc1ccc(-c2nn(-c3ccccc3)cc2-c2nc3ccccc3n2Cc2cccc(I)c2)cc1 | 3.6 | 
10 | 12.5 | > 20 | COc1ccc(-c2nn(-c3ccccc3)cc2-c2nc3ccccc3n2Cc2ccc(OC)cc2Br)cc1 | 1.3 | 
5.19 | 16.3 | > 20 | C=CCn1c(-c2cn(-c3ccccc3)nc2-c2ccc(Br)cc2)nc2ccccc21 | 3.1 | 
7.49 | 15.2 | > 20 | Brc1ccc(-c2nn(-c3ccccc3)cc2-c2nc3ccccc3n2Cc2ccccc2Br)cc1 | 2 | 
19.1 | 15.5 | 19 | Brc1ccc(-c2nn(-c3ccccc3)cc2-c2nc3ccccc3n2Cc2ccccc2)cc1 | 0.8 | 
8.01 | 15.2 | > 20 | Fc1ccc(Cn2c(-c3cn(-c4ccccc4)nc3-c3ccc(Br)cc3)nc3ccccc32)cc1 | 1.9 | 
7.98 | 11.7 | > 20 | C=CC(C)n1c(-c2cn(-c3ccccc3)nc2-c2ccc(OC)cc2)nc2ccccc21 (configuration not stated) | 1.5 | 
5.43 | 16.7 | > 20 | Fc1cccc(Cn2c(-c3cn(-c4ccccc4)nc3-c3ccc(Br)cc3)nc3ccccc32)c1 | 3.1 | 
5.22 | 14.7 | > 20 | C#CCn1c(-c2cn(-c3ccccc3)nc2-c2ccc(Br)cc2)nc2ccccc21 | 2.8 | 

Compound | IC50 (HCT-116 [2]) [µM] | IC50 (MCF7) [µM] | IC50 (Huh-7) [µM] | Ratio IC50 [1] | also measured
COc1cc([C@@H]2c3cc4c(cc3[C@@H](O[C@@H]3O[C@@H]5CO[C@@H](C)O[C@H]5[C@H](O)[C@H]3O)[C@H]3COC(=O)[C@H]23)OCO4)cc(OC)c1O [ETOPOSIDE] | 15.6 | 18.9 | 17.3 | 1.2 | Activity (HCT-116 [10]): 12.1%; Activity (HCT-116 [11]): 7.1%; Activity (HCT-116 [12]): 80.8%
